In ChEMBL document CHEMBL1152202, “Synthesis and biological evaluation of helicid analogues as mushroom tyrosinase inhibitors” (Bioorg Med Chem Lett, 2008):
Active and inactive are the calls of the source. No cut-off for these calls is given here.

Experiments:
[1] = target: T1, Tyrosinase (Agaricus bisporus, UniProt O42713); experiment: Inhibition of mushroom tyrosinase assessed as 3,4-dihydroxy-L-phenylalanine oxidation
T1 sequence (O42713 whole entry): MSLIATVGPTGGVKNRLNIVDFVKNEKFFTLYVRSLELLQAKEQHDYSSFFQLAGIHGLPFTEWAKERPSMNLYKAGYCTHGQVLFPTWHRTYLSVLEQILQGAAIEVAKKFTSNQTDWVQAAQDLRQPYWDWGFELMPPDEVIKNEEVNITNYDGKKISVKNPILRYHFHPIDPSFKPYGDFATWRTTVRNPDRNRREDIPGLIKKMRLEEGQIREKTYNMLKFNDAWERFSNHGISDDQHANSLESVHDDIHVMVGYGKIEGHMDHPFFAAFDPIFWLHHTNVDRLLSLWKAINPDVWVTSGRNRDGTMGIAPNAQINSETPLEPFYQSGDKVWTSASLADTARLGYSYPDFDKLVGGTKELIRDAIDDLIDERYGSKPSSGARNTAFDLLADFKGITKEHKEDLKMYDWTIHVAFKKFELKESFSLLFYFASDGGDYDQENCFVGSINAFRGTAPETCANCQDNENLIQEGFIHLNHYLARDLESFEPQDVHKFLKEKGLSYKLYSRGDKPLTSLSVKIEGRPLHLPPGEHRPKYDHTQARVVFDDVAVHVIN

[2] = target: T2, Tyrosinase (Agaricus bisporus) (UniProt O42713); experiment: Inhibition of mushroom tyrosinase assessed as 3,4-dihydroxy-L-phenylalanine oxidation at 0.1 mM
T2 sequence (whole entry): T1 sequence (O42713 whole entry)
How it was run: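 Mushroom tyrosinase was the enzyme source. Activity was reported as IC50 in mM, with compounds tested up to 3.0 mM, and as percent inhibition at 0.1 mM. Values are means of three separate experiments.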

[3] = tested on: Mus musculus; experiment: Toxicity in mouse assessed by autopsy at 1200 mg/kg, po administered as single gavage dose after 20 days; assay type: organism-based; parameters: dose 1200 mg/kg, route oral; details: in vivo, 480 h
How it was run: (§1)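 Acute oral toxicity in mice: one 1200 mg/kg dose given by gavage. Clinical symptoms and mortality were followed for 20 days. Animals were autopsied at the end of the 20-day period, and organs were examined for gross changes.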

[4] = tested on: Mus musculus; experiment: Toxicity in mouse assessed as mortality at 1200 mg/kg, po administered as single gavage dose after 20 days; assay type: organism-based; parameters: dose 1200 mg/kg, route oral; details: in vivo, 480 h; how it was run: as §1

Structure (SMILES) | IC50 [1] | Activity [2] | inhibition [2] | Activity [3] | Activity [4]
O=Cc1ccc(O[C@@H]2O[C@H](COC(c3ccccc3)(c3ccccc3)c3ccccc3)[C@@H](O)[C@@H](O)[C@H]2O)cc1 | > 3000 µM | inactive | – | – | –
O=Cc1ccc(O)cc1 [4-HYDROXYBENZALDEHYDE] | 1120 µM | – | 15% | – | –
O=Cc1ccc(O[C@@H]2OC[C@@H](OC(=O)c3ccccc3)[C@@H](OC(=O)c3ccccc3)[C@H]2OC(=O)c2ccccc2)cc1 | > 3000 µM | inactive | – | – | –
CC(=O)O[C@H]1[C@@H](OC(C)=O)[C@H](Oc2ccc(C=O)cc2)O[C@H](CO)[C@H]1OC(C)=O | > 3000 µM | inactive | – | – | –
O=Cc1ccc(O[C@@H]2O[C@@H]3CO[C@@H](c4ccccc4)O[C@H]3[C@@H](O)[C@H]2O)cc1 | 52 µM | – | 77% | Non-toxic | Non-toxic
O=Cc1ccc(O[C@@H]2O[C@H](CO)[C@@H](O)[C@H](O)[C@H]2O)cc1 | 940 µM | – | 30% | Non-toxic | Non-toxic

Second part, led by results:

IC50 [1] | Activity [2] | inhibition [2] | Structure (SMILES) | Activity [3] | Activity [4]
> 3000 µM | inactive | – | CC(=O)OC[C@H]1O[C@@H](Oc2ccc(C=O)cc2)[C@H](OC(C)=O)[C@@H](OC(C)=O)[C@@H]1OC(C)=O | – | –
280 µM | – | 42% | O=Cc1ccc(O[C@@H]2OC[C@@H](O)[C@@H](O)[C@H]2O)cc1 | – | –
620 µM | – | 13% | CC1(C)O[C@@H]2[C@H](O)[C@@H](CO)O[C@@H](Oc3ccc(C=O)cc3)[C@@H]2O1 | – | –
– | inactive | – | OC[C@H]1O[C@@H](Oc2ccc(O)cc2)[C@H](O)[C@@H](O)[C@@H]1O | – | –
> 3000 µM | – | 5% | CC(=O)OC[C@H]1O[C@@H](O[C@H]2[C@H](OC(C)=O)[C@@H](OC(C)=O)[C@H](Oc3ccc(C=O)cc3)O[C@@H]2COC(C)=O)[C@H](OC(C)=O)[C@@H](OC(C)=O)[C@H]1OC(C)=O | – | –
– | – | 22% | COc1ccc(/C=C/C(=O)O)cc1 | – | –
2540 µM | – | 10% | O=Cc1ccc(O[C@@H]2O[C@H](CO)[C@@H](O)[C@@H](O)[C@H]2O)cc1 [HELICIDE] | – | –
430 µM | – | 24% | COP(=O)(OC)OC[C@H]1O[C@@H](Oc2ccc(C=O)cc2)[C@H](O)[C@H](O)[C@@H]1O | – | –
